Assay results published in ChEMBL document CHEMBL1133134, “Inhibition of dopamine receptors by endogenous amines: binding to striatal receptors and pharmacological effects on locomotor activity” (Bioorg Med Chem Lett, 2000).

How the values were obtained:
Assay type in all cases: subcellular, Brain
[1] = molecular target: Sodium-dependent dopamine transporter (Rattus norvegicus, UniProt P23977); assay: The compound has been evaluated for its binding affinity towards Dopamine transporter by displacing the radioligand [3H]GBR-12935 (1.0 nM) in rat striatal synaptosomes.
Summary of the method: (§1)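 Rat striatal synaptosomes were incubated with a ³H-labelled radioligand. Nonspecific binding was defined with excess unlabelled ligand and subtracted: SCH23390 for D1, sulpiride for D2 and GBR12909 for the dopamine transporter. Ki was calculated from IC50 as IC50/(1+[L]/KD), where [L] is the radioligand concentration and KD its dissociation constant.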

[2] = molecular target: D(1A) dopamine receptor (Rattus norvegicus, UniProt P18901); assay: The compound has been evaluated for its binding affinity towards Dopamine receptor D1 by displacing the radioligand [3H]SCH-23390 (1.5 nM) in rat striatal synaptosomes.; summary of the method: as §1
[3] = molecular target: D(2) dopamine receptor (Rattus norvegicus, UniProt P61169); assay: The compound has been evaluated for its binding affinity towards Dopamine receptor D2 by displacing the radioligand [3H]YM-09151-2 (0.5 nM) in rat striatal synaptosomes.; summary of the method: as §1
Chain of D(2) dopamine receptor (P61169 whole entry): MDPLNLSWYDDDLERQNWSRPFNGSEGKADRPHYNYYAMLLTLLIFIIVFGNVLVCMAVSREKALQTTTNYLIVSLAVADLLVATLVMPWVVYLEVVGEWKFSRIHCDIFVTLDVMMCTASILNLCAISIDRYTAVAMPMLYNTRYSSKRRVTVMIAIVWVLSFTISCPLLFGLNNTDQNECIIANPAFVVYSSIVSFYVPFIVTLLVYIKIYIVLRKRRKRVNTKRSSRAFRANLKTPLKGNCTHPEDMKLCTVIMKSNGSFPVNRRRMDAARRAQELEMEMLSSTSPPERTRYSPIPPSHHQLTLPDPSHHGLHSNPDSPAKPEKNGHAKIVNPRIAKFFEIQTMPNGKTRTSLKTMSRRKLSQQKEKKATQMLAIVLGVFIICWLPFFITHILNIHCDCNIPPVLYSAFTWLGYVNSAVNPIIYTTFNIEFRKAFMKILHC

Chain of Sodium-dependent dopamine transporter (P23977 whole entry): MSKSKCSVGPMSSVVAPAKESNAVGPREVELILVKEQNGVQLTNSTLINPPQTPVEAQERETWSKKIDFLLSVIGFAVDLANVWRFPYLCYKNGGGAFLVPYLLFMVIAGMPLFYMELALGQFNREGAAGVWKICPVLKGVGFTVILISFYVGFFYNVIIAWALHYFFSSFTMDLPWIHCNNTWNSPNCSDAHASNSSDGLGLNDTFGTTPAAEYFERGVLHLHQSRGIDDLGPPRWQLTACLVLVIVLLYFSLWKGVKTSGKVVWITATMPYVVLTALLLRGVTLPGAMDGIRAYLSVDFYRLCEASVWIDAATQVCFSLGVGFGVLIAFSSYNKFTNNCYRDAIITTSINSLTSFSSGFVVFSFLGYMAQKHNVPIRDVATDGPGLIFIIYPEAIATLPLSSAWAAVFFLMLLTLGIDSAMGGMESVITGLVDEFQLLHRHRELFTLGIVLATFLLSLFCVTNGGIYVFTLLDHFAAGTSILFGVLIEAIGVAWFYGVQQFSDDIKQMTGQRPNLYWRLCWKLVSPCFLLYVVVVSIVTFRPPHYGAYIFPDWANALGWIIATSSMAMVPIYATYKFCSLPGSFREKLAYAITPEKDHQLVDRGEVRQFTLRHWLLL
Chain of D(1A) dopamine receptor (P18901 whole entry): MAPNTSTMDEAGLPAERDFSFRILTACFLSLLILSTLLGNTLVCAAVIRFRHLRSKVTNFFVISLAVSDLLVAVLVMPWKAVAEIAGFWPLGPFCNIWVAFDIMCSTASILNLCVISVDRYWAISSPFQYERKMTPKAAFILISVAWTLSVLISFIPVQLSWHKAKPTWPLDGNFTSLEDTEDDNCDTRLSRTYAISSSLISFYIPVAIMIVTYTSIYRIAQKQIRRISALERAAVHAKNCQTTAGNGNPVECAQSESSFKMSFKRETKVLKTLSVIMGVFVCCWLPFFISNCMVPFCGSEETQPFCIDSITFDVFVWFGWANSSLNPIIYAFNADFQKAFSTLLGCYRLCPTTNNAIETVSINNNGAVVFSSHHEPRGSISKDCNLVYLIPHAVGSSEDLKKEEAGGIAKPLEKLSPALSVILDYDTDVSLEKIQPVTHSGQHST

Row | Ki [1] | Ki [2] | Ki [3] | SMILES
1 | 21.5 µM | 175 µM | 8.79 µM | Oc1ccc(CC2NCCc3ccccc32)cc1O (centres undefined)
2 | 36.6 µM | 249 µM | 3.57 µM | c1ccc(CC2NCCc3ccccc32)cc1 (centres undefined)
3 | 57.6 µM | 9.27 µM | 0.64 µM | Oc1cc2c(cc1O)C(Cc1ccccc1)NCC2 (centres undefined)
